Series [1] has as its system Enterovirus. The series is described as follows: In vitro inhibitory concentration against human enterovirus EV71-4643 strain. The series is classed as functional, organism-based, Enterovirus A71. The method, boiled down:
(§1)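 CPE-inhibition (neutralization) assay on RD cells seeded at 3 × 10⁵ cells/mL in DMEM/10% FBS and grown 24-30 h to about 90% confluency. Virus (100 TCID50) was mixed with graded compound concentrations and adsorbed 1 h at 37 °C. Cells were overlaid with DMEM, 5% FBS and 2% DMSO, incubated 64 h at 37 °C, then glutaraldehyde-fixed and crystal violet-stained, with A570 read-out. IC50 is 50% CPE reduction versus virus control. Triplicate, at least twice.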

Series [2] is described as follows: Cytotoxicity against human rhabdomyosarcoma cells. It counts as cell-based. The method, boiled down: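 RD (rhabdomyosarcoma) cells were exposed to test compounds at various concentrations for 96 h at 37 °C. Viable cells were counted by trypan blue staining. CC50 is the concentration that reduces viability to 50% of the untreated control culture. Triplicate, run at least twice.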

Series [3] deals with Enterovirus. The series can be described thus: In vitro inhibitory concentration against human enterovirus EV71-2231 strain. The series is classed as functional, organism-based, Enterovirus A71. The gist of the method:
as §1

Series [4] concerns Enterovirus. The series is described as follows: Ratio of CC50 to that of IC50 against human enterovirus EV71-2231 strain. The series is classed as functional, Enterovirus A71.
In series [5] the test system is Enterovirus. The series is described as follows: Ratio of CC50 to that of IC50 against human enterovirus EV71-4643 strain. The series is classed as functional, Enterovirus A71.
The subject of series [6] is Coxsackievirus. The series can be described thus: Inhibitory concentration against Coxsackievirus B5. It counts as functional, organism-based, Viruses. The method, boiled down: as §1
In series [7] the test system is Coxsackievirus. The series is described as follows: Inhibitory concentration against Coxsackievirus A16. The series is classed as functional, organism-based, Viruses. The gist of the method: as §1
The subject of series [8] is Enterovirus. The series can be described thus: Inhibitory concentration against human enterovirus EV71 (2086) genotype C. It counts as functional, organism-based, Viruses. The gist of the method:
as §1

The subject of series [9] is Coxsackievirus. The series is described as follows: Inhibitory concentration against Coxsackievirus B4. It counts as functional, organism-based, Viruses. The gist of the method:
as §1

The subject of series [10] is Coxsackievirus. The series can be described thus: Inhibitory concentration against Coxsackievirus A9. The series is classed as functional, organism-based, Viruses. The gist of the method: as §1
Series [11] concerns Coxsackievirus. The series is described as follows: Inhibitory concentration against Coxsackievirus B2. It counts as functional, organism-based, Viruses. The gist of the method:
as §1

The next series relates to rhinovirus A2. The series is described as follows: Inhibitory concentration against Human rhinovirus 2. The series is classed as functional, organism-based, human rhinovirus type 2. To be noted: Rhinovirus A. The method, boiled down:
as §1

The test system of series [12] is Enterovirus. The series is described as follows: Inhibitory concentration against human enterovirus EV71 (4643) genotype C. It counts as functional, organism-based, Viruses. The gist of the method:
as §1

The subject of series [13] is Coxsackievirus. The series can be described thus: Inhibitory concentration against Coxsackievirus A24. It counts as functional, organism-based, Viruses. The gist of the method: as §1
In series [14] the test system is Coxsackievirus. The series can be described thus: Inhibitory concentration against Coxsackievirus B1. The series is classed as functional, organism-based, Viruses. The method, boiled down:
as §1

The subject of series [15] is Enterovirus. The series can be described thus: Inhibitory concentration against human enterovirus EV71 (2231) genotype C. The series is classed as functional, organism-based, Viruses. The method, boiled down:
as §1

A short description of series [16]: Inhibitory concentration against Echovirus 29. The series is classed as functional, Viruses. The method, boiled down:
as §1

Series [17] has as its system Coxsackievirus. The series can be described thus: Inhibitory concentration against Coxsackievirus A10. The series is classed as functional, organism-based, Viruses. The gist of the method: as §1
Series [18] is described as follows: Inhibitory concentration against Echovirus 9. It counts as functional, Viruses. The method, boiled down:
as §1

Series [19] deals with Enterovirus. The series is described as follows: Inhibitory concentration against human enterovirus EV71 (1743) genotype B. The series is classed as functional, organism-based, Viruses. The gist of the method: as §1
Series [20] has as its system Coxsackievirus. The series is described as follows: Inhibitory concentration against Coxsackievirus B3. It counts as functional, organism-based, Viruses. The method, boiled down: as §1
Series [21] in a line: Inhibitory concentration against Human rhinovirus 14. It counts as functional, human rhinovirus type 14. The method, boiled down: as §1
Series [22] deals with Coxsackievirus. The series can be described thus: Inhibitory concentration against Coxsackievirus B6. It counts as functional, organism-based, Viruses. The method, boiled down:
as §1

In series [23] the test system is Enterovirus. The series can be described thus: Inhibitory concentration against human enterovirus EV68. The series is classed as functional, organism-based, Viruses.
Series [24] deals with Enterovirus. The series is described as follows: Inhibitory concentration against human enterovirus EV71 (BrCr) genotype A. The series is classed as functional, organism-based, Viruses. The gist of the method: as §1

Each structure is given as a SMILES string. Some results are limits rather than exact numbers.

As to `CC(C)C(CCOc1ccc(-c2ccc(Cl)cc2)cc1)CCN1CCN(c2ccncc2)C1=O` (centres undefined), the half-inhibitory concentration (IC50) in the series on Enterovirus [1] was 2110 nM; in the series on Enterovirus [3], above 25000 nM. Further, the CC50 in [2] is above 25000 nM.

Consider `O=C1N(Cc2cccc(COc3ccc(-c4ccc(Cl)cc4)cc3)c2)CCN1c1ccncc1`, for which the figures for the IC50 in the series with Enterovirus [1] and in the series with Enterovirus [3] were 160 nM and 1170 nM, respectively. The CC50 in [2] was above 6250 nM.

Consider `CC(CCOc1ccc(-c2noc(C(F)(F)F)n2)cc1)CCN1CCN(c2ccncc2)C1=O` (centres undefined), for which the results for the Selectivity index with Enterovirus [4] and with Enterovirus [5] were above 1041 and above 17857, respectively. Besides, the IC50 is 1.4 nM with Enterovirus [1] and 24 nM in the series with Enterovirus [3]. Further, the CC50 in series [2] is above 25000 nM.

For `CCn1nnc(-c2ccc(OCCC(C)CCN3CCN(c4ccncc4)C3=O)cc2)n1` (centres undefined), the Selectivity index in the series with Enterovirus [4] was above 892; in the series with Enterovirus [5] it was above 13888. Further, the IC50 in the series with Coxsackievirus [6] was 10400 nM; in the series with Enterovirus [1] it was 0.9 nM; with Coxsackievirus [7], 130 nM; in the series on Enterovirus [8], 3 nM; in the series with Coxsackievirus [9], 2740 nM; in the series on Coxsackievirus [10], above 25000 nM. The IC50 was above 25000 nM with Coxsackievirus [11]; 1450 nM in the series on rhinovirus A2; 0.9 nM with Enterovirus [12]; 140 nM in the series on Coxsackievirus [13]; 35 nM in the series on Coxsackievirus [14]; 14 nM with Enterovirus [15]. Further, the IC50 in [16] is 3230 nM; with Coxsackievirus [17] it was 240 nM; in [18], 280 nM; in the series with Enterovirus [19], 18 nM; in the series with Coxsackievirus [20], above 25000 nM; in [21] it was 850 nM. The IC50 in the series on Coxsackievirus [22] was above 25000 nM; with Enterovirus [3], 14 nM; in the series on Enterovirus [23], 2870 nM; in the series with Enterovirus [24], 15 nM. In series [2], this compound came in with a CC50 above 12500 nM.

As to `O=C1N(CCC(CCOc2ccc(-c3ccc(Cl)cc3)cc2)c2ccccc2)CCN1c1ccncc1` (centres undefined), the IC50 in the series on Enterovirus [1] and with Enterovirus [3] was above 25000 nM in each case. Also, in [2], the CC50 is above 25000 nM.

Take `O=C1N(Cc2ccccc2COc2ccc(-c3ccc(Cl)cc3)cc2)CCN1c1ccncc1`: the IC50 in the series on Enterovirus [1] and in the series on Enterovirus [3] was above 1250 nM in each case. The CC50 in [2] is above 1250 nM.

With `CC(CCOc1ccc(-c2ccc(Cl)cc2)cc1)CCN1CCN(c2ccncc2)C1=O` (centres undefined), the values for the Selectivity index in the series on Enterovirus [4] and with Enterovirus [5] were above 657 and above 2688, respectively. For the same compound, the IC50 in the series with Coxsackievirus [6] was 1320 nM; with Enterovirus [1], 9.3 nM; with Coxsackievirus [7] it was 900 nM; in the series on Coxsackievirus [9], 1240 nM; with Coxsackievirus [10], 33 nM; in the series on Coxsackievirus [11], above 12500 nM. The IC50 with rhinovirus A2 was above 12500 nM; in the series on Enterovirus [12], 9.3 nM; with Coxsackievirus [13], 250 nM; in the series on Coxsackievirus [14], 2890 nM; in the series on Enterovirus [15], 38 nM; in series [16], 40 nM. Further, the IC50 in the series with Coxsackievirus [17] is 1710 nM; in [18], 2630 nM; in the series on Enterovirus [19], 16 nM; with Coxsackievirus [20], above 12500 nM; in series [21] it was 7910 nM; in the series with Coxsackievirus [22] it was above 12500 nM. Moreover, the IC50 is 38 nM with Enterovirus [3], 2680 nM in the series on Enterovirus [23] and 69 nM in the series with Enterovirus [24]. The compound further returned a CC50 in series [2] above 25000 nM.

For the compound `CC(C)(CCOc1ccc(-c2ccc(Cl)cc2)cc1)CCN1CCN(c2ccncc2)C1=O`, the IC50 in the series with Enterovirus [1] came to 41 nM; with Enterovirus [3], 140 nM. In series [2], this compound gave a 50% cytotoxic concentration (CC50) above 25000 nM.

Regarding `CCc1nc(-c2ccc(OCCC(C)CCN3CCN(c4ccncc4)C3=O)cc2)no1` (centres undefined), the results for the Selectivity index with Enterovirus [4] and with Enterovirus [5] were above 1666 and above 50000, respectively. Besides, the half-maximal inhibitory concentration (IC50) with Coxsackievirus [6] was 4500 nM; with Enterovirus [1] it was 0.5 nM; with Coxsackievirus [7], 87 nM; in the series with Enterovirus [8], 4 nM; in the series with Coxsackievirus [9], 1270 nM; with Coxsackievirus [10] it was above 25000 nM. In addition, the IC50 with Coxsackievirus [11] is 4790 nM; in the series on rhinovirus A2 it was 1580 nM; with Enterovirus [12] it was 0.5 nM; with Coxsackievirus [13] it was 150 nM; in the series with Coxsackievirus [14] it was 46 nM; with Enterovirus [15], 15 nM. For the same compound, the IC50 is 2630 nM in series [16]; 560 nM in the series on Coxsackievirus [17]; 500 nM in series [18]; 15 nM in the series on Enterovirus [19]; above 25000 nM in the series on Coxsackievirus [20]; 830 nM in series [21]. Further, the half-maximal inhibitory concentration (IC50) is above 25000 nM with Coxsackievirus [22], 15 nM in the series with Enterovirus [3], 5460 nM in the series with Enterovirus [23] and 10 nM in the series on Enterovirus [24]. The compound further displayed a cytotoxic concentration (CC50) in series [2] above 25000 nM.

Consider `CC(C)(CCCOc1ccc(-c2ccc(Cl)cc2)cc1)CN1CCN(c2ccncc2)C1=O`, for which the IC50 in the series on Enterovirus [1] was found to be 94 nM; in the series with Enterovirus [3], 720 nM. This compound also had a CC50 in [2] of 20000 nM.

Turning to `CC(CCCN1CCN(c2ccncc2)C1=O)COc1ccc(-c2ccc(Cl)cc2)cc1` (centres undefined), the IC50 in the series on Enterovirus [1] is 15 nM; with Enterovirus [3], 57 nM. Moreover, the CC50 in series [2] was above 25000 nM.

For `O=C1N(CCOCCOc2ccc(-c3ccc(Cl)cc3)cc2)CCN1c1ccncc1`, the IC50 was 830 nM in the series with Enterovirus [1] and 7300 nM in the series with Enterovirus [3]. In series [2], this compound yielded a CC50 of 25000 nM.

For the compound `CC(CCOc1ccc(-c2nnn(C)n2)cc1)CCN1CCN(c2ccncc2)C1=O` (centres undefined), the Selectivity index in the series with Enterovirus [4] is above 581; with Enterovirus [5], above 8928. For the same compound, the IC50 was 2.8 nM in the series with Enterovirus [1] and 43 nM with Enterovirus [3]. In series [2], this compound came in with a CC50 above 25000 nM.

As for `O=C1N(Cc2ccc(COc3ccc(-c4ccc(Cl)cc4)cc3)cc2)CCN1c1ccncc1`, the IC50 in the series on Enterovirus [1] and with Enterovirus [3] was above 1250 nM in each case. Moreover, the CC50 in [2] was above 1250 nM.

With `Cc1ccc(CN(CCOc2ccc(-c3ccc(Cl)cc3)cc2)CCN2CCN(c3ccncc3)C2=O)cc1`, the IC50 with Enterovirus [1] and with Enterovirus [3] was above 12500 nM throughout. This compound returned a CC50 in series [2] above 12500 nM.

For the origin of these results see ChEMBL document CHEMBL1139509, “Design, synthesis, and antipicornavirus activity of 1-[5-(4-arylphenoxy)alkyl]-3-pyridin-4-ylimidazolidin-2-one derivatives” (J Med Chem, 2005).
